# How the values were obtained:
# Influenza A virus = assay: Antiviral activity against Influenza A virus (H1N1); type: functional, organism-based
# cells [1] = type: cell-based, Ebolavirus, HEK293T; settings: Orthoebolavirus, Mayinga, HEK-293T
# cells [2] = type: cell-based, HEK293T; settings: Vesicular stomatitis virus, HEK-293T
# [3] = Cytotoxicity against human HEK293T cells incubated for 48 hrs by MTT assay; type: cell-based, HEK-293T; settings: HEK293T cells
# Outline: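 HEK293T cells at 10⁵ cells/ml were added to two-fold compound dilutions in 10% DMEM and incubated 48 h at 37 °C, 5% CO2. MTT (5 mg/ml stock in PBS, 1/10 volume) was added for 2 h, and formazan was dissolved in DMSO before reading optical density. Each concentration was run in triplicate. CC50 was the concentration giving 50% cell death, or halving OD versus control.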
# in vitro = settings: human, HEK293T cells
# [4] = Cytotoxicity against African green monkey Vero cells assessed as reduction in cell survival incubated for 10 days by neutral red dye based colorimetric analysis; settings: chlorocebus sabaeus, Vero cells; time 10 day
# Outline: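 Confluent Vero monolayers received six concentrations from 3-fold serial dilutions in DMEM of DMSO-dissolved compound, plus medium without virus. After 10 days at 37 °C, 5% CO2, cells were stained with neutral red and read at 490 nm. CC50 came from a 4-parameter fit, with at least 3 analyses per compound.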
# Marburgvirus = assay: Antiviral activity against MARV Popp infected in African green monkey Vero cells assessed as inhibition of viral infection by measuring reduction in virus-induced cytotoxicity incubated for 10 days by neutral red dye based colorimetric analysis; type: functional, organism-based; settings: Orthomarburgvirus, Popp, Vero, 240 h; read-out: IC50
# Zaire ebolavirus = assay: Antiviral activity against Zaire ebolavirus infected in African green monkey Vero cells assessed as inhibition of viral infection by measuring […] incubated for 10 days by neutral red dye based colorimetric analysis; type: functional, organism-based; settings: vero
SMILES,IC50 (Influenza A virus),IC50 (cells [1]),IC50 (cells [2]),CC50 at 48 h [3],selectivity ratio (in vitro),CC50 at 240 h [4],IC50 (Marburgvirus),IC50 (Zaire ebolavirus)
CC1(C)[C@@H]2CC[C@@]1(C)/C(=N/CCO)C2,5.1 µM,–,–,–,–,–,–,–
CC1(C)[C@H]2CC[C@]1(C)[C@H](OC(=O)CN1CCOCC1)C2,–,24.9 µM,291 µM,327 µM,13,–,–,–
CCN1CCN(CCC(=O)O[C@@H]2C[C@@H]3CC[C@@]2(C)C3(C)C)CC1,–,1.6 µM,80.5 µM,264 µM,–,19.2 µM,17.8 µM,Not Active
CN1CCN(CC(=O)O[C@@H]2C[C@@H]3CC[C@@]2(C)C3(C)C)CC1,–,6.8 µM,485 µM,312 µM,46,–,–,–
CC1CCN(CC(=O)O[C@@H]2C[C@@H]3CC[C@@]2(C)C3(C)C)CC1,–,8.5 µM,35 µM,71.6 µM,8,–,–,–
CCN1CCN(CC(=O)O[C@@H]2C[C@@H]3CC[C@@]2(C)C3(C)C)CC1,–,1.6 µM,264 µM,130 µM,80,–,–,–
CCOC(=O)N1CCN(CC(=O)O[C@@H]2C[C@@H]3CC[C@@]2(C)C3(C)C)CC1,–,19.9 µM,113 µM,227 µM,11,–,–,–
CC1CCN(CCC(=O)N[C@@H]2C[C@H]3CC[C@]2(C)C3(C)C)CC1,–,2.6 µM,93.6 µM,93.6 µM,36,–,–,–
CC1(C)[C@H]2CC[C@]1(C)[C@H](OC(=O)CN1CCCCC1)C2,–,15.7 µM,122 µM,141 µM,9,–,–,–
CCOC(=O)N1CCN(CCC(=O)O[C@@H]2C[C@@H]3CC[C@@]2(C)C3(C)C)CC1,–,28.3 µM,–,110 µM,4,–,–,–
CC1CCN(CC(=O)N[C@@H]2C[C@H]3CC[C@]2(C)C3(C)C)CC1,–,27 µM,78 µM,78 µM,–,–,–,–
CN(C)CCCC(=O)O[C@@H]1C[C@@H]2CC[C@@]1(C)C2(C)C,–,1.5 µM,–,101 µM,67,–,–,–
CC1CCN(CC(=O)O[C@@H]2C[C@H]3CC[C@]2(C)C3(C)C)CC1,–,3.1 µM,–,34.1 µM,11,–,–,–
CC1(C)[C@H]2CC[C@]1(C)[C@H](OC(=O)CN1CCN(CCO)CC1)C2,–,13.9 µM,394 µM,296 µM,21,–,–,–
CC1(C)[C@H]2CC[C@]1(C)[C@H](OC(=O)CCN1CCCCCC1)C2,–,5.1 µM,191 µM,182 µM,36,–,–,–
CC1CCN(CCCC(=O)O[C@@H]2C[C@@H]3CC[C@@]2(C)C3(C)C)CC1,–,9.3 µM,276 µM,171 µM,–,–,–,–
CN1CCN(CC(=O)N[C@@H]2C[C@H]3CC[C@]2(C)C3(C)C)CC1,–,13.3 µM,853 µM,853 µM,64,–,–,–
CCOC(=O)N1CCN(CCCC(=O)O[C@@H]2C[C@@H]3CC[C@@]2(C)C3(C)C)CC1,–,2.6 µM,49.1 µM,60.4 µM,23,–,–,–
CCN(CC)CCC(=O)O[C@@H]1C[C@@H]2CC[C@@]1(C)C2(C)C,–,12.4 µM,411 µM,327 µM,26,–,–,–
CC1CCN(CCCC(=O)N[C@@H]2C[C@H]3CC[C@]2(C)C3(C)C)CC1,–,3.4 µM,142 µM,142 µM,41,–,–,–
CCN1CCN(CCCC(=O)N[C@@H]2C[C@H]3CC[C@]2(C)C3(C)C)CC1,–,2.1 µM,268 µM,268 µM,129,–,–,–
CC1(C)[C@H]2CC[C@]1(C)[C@H](OC(=O)CN1CCCCCC1)C2,–,1 µM,–,71.6 µM,70,–,–,–
CC1(C)[C@@H]2CC[C@@]1(C)[C@H](OC(=O)CN1CCCCC1)C2,–,2.9 µM,–,80.5 µM,28,–,–,–
CC1(C)[C@H]2CC[C@]1(C)[C@H](OC(=O)CN1CCN(Cc3ccccc3)CC1)C2,–,1.3 µM,39.8 µM,59.4 µM,44,–,–,–
CC1(C)[C@H]2CC[C@]1(C)[C@H](OC(=O)CCCN1CCCCCC1)C2,–,0.2 µM,–,62.2 µM,250,–,–,–
CN(C)CC(=O)O[C@@H]1C[C@@H]2CC[C@@]1(C)C2(C)C,–,251 µM,523 µM,389 µM,2,–,–,–

SMILES,IC50 (Influenza A virus),IC50 (cells [1]),IC50 (cells [2]),CC50 at 48 h [3],selectivity ratio (in vitro),CC50 at 240 h [4],IC50 (Marburgvirus),IC50 (Zaire ebolavirus)
CC1CCN(CCCCC(=O)O[C@@H]2C[C@@H]3CC[C@@]2(C)C3(C)C)CC1,–,0.2 µM,83.5 µM,73 µM,408,–,–,–
CCN1CCN(CCC(=O)N[C@@H]2C[C@H]3CC[C@]2(C)C3(C)C)CC1,–,0.6 µM,565 µM,565 µM,908,–,–,–
CC1(C)[C@@H]2CC[C@@]1(C)[C@H](NC(=O)CCCN1CCOCC1)C2,–,9.4 µM,172 µM,172 µM,18,–,–,–
CC1(C)[C@@H]2CC[C@@]1(C)[C@H](NC(=O)CN1CCOCC1)C2,–,5.7 µM,838 µM,838 µM,147,–,–,–
CC1(C)[C@H]2CC[C@]1(C)[C@H](OC(=O)CCCN1CCN(CCN)CC1)C2,–,0.6 µM,50.4 µM,71.1 µM,125,–,–,–
CN1CCN(CCCC(=O)O[C@@H]2C[C@@H]3CC[C@@]2(C)C3(C)C)CC1,–,0.6 µM,97.3 µM,99.2 µM,–,–,–,–
CC1(C)[C@H]2CC[C@]1(C)[C@H](OC(=O)CCCCN1CCCCC1)C2,–,0.6 µM,105 µM,101 µM,162,–,–,–
CC1(C)[C@H]2CC[C@]1(C)[C@H](OC(=O)CCCN1CCN(CCO)CC1)C2,–,0.3 µM,192 µM,224 µM,658,–,–,–
CC1(C)[C@H]2CC[C@]1(C)[C@H](OC(=O)CCCN1CCCCC1)C2,–,0.3 µM,50.1 µM,74.8 µM,230,–,–,–
CC1(C)[C@H]2CC[C@]1(C)[C@H](OC(=O)CCN1CCN(Cc3ccccc3)CC1)C2,–,0.3 µM,27 µM,39 µM,150,–,–,–
CN1CCN(CCCC(=O)N[C@@H]2C[C@H]3CC[C@]2(C)C3(C)C)CC1,–,2.5 µM,475 µM,475 µM,191,–,–,–
CC1(C)[C@H]2CC[C@]1(C)[C@H](OC(=O)CCCN1CCOCC1)C2,–,6.5 µM,288 µM,210 µM,33,–,–,–
CCN1CCN(CC(=O)N[C@@H]2C[C@H]3CC[C@]2(C)C3(C)C)CC1,–,8.5 µM,660 µM,660 µM,78,–,–,–
CCN(CC)CCCC(=O)O[C@@H]1C[C@@H]2CC[C@@]1(C)C2(C)C,–,0.3 µM,195 µM,166 µM,490,–,–,–
CN(C)CCC(=O)O[C@@H]1C[C@@H]2CC[C@@]1(C)C2(C)C,–,30 µM,–,505 µM,17,–,–,–
CC1(C)[C@H]2CC[C@]1(C)[C@@H](OC(=O)CN1CCCCC1)C2,–,3.6 µM,–,89.5 µM,25,–,–,–
CN1CCN(CCC(=O)N[C@@H]2C[C@H]3CC[C@]2(C)C3(C)C)CC1,–,2.6 µM,486 µM,486 µM,187,–,–,–
CC1(C)[C@H]2CC[C@]1(C)[C@H](OC(=O)CN1CCN(CCN)CC1)C2,–,2.2 µM,24.1 µM,247 µM,114,–,–,–
CCN1CCN(CCCC(=O)O[C@@H]2C[C@@H]3CC[C@@]2(C)C3(C)C)CC1,–,0.1 µM,165 µM,131 µM,880,–,–,–
CCN(CC)CC(=O)O[C@@H]1C[C@@H]2CC[C@@]1(C)C2(C)C,–,5.6 µM,561 µM,344 µM,61,–,–,–
CC1(C)[C@H]2CC[C@]1(C)[C@H](OC(=O)CCN1CCN(CCO)CC1)C2,–,1.8 µM,259 µM,272 µM,153,–,–,–
CC1(C)[C@@H]2CC[C@@]1(C)[C@H](NC(=O)CCN1CCOCC1)C2,–,22.1 µM,312 µM,312 µM,–,–,–,–
CC1CCN(CC(=O)O[C@H]2C[C@@H]3CC[C@@]2(C)C3(C)C)CC1,–,4.4 µM,–,34.1 µM,8,–,–,–
CC1(C)[C@H]2CC[C@]1(C)[C@H](OC(=O)CCCN1CCN(Cc3ccccc3)CC1)C2,–,0.3 µM,26 µM,30.1 µM,100,–,–,–
CN[C@H]1CC[C@@H](c2ccc(Cl)c(Cl)c2)c2ccccc21 [SERTRALINE],–,–,–,408 µM,–,–,–,–
